Source: ChEMBL document CHEMBL1155210, “The discovery of tertiary-amine LXR agonists with potent cholesterol efflux activity in macrophages” (Bioorg Med Chem Lett, 2009)

Key:
[1] = biological target: T1, Oxysterols receptor LXR-beta (Homo sapiens, UniProt P55055); test: Agonist activity at human LXRbeta assessed as association of SRC1 to LXRbeta ligand binding domain by FRET based cell-free ligand sensing assay
T1 sequence (P55055 whole entry): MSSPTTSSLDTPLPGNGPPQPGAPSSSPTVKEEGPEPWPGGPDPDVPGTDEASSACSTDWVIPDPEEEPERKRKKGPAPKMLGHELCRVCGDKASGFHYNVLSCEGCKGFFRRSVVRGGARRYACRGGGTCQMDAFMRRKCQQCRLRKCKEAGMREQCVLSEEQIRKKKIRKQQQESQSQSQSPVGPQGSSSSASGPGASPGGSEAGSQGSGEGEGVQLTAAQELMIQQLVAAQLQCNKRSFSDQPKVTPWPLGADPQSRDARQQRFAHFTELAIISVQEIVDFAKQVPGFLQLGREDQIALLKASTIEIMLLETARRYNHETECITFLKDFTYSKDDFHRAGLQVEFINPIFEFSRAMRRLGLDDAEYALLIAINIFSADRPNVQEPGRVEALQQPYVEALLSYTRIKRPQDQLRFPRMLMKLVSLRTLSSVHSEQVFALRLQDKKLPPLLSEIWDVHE
Summary of the method: (§1)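 Cell-free FRET ligand-sensing assay measuring ligand-dependent recruitment of a 24-amino-acid steroid receptor coactivator 1 (SRC1) fragment to the LXR ligand-binding domain. Percent efficacy is expressed against the maximal agonist response of the reference agonist. Values are means of at least two experiments, standard deviation ≤10%.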

[2] = biological target: Oxysterols receptor LXR-beta (Homo sapiens) (UniProt P55055); test: Agonist activity at human LXRbeta assessed as association of SRC1 to LXRbeta ligand binding domain by FRET based cell-free ligand sensing assay relative to 2-(3-(3-((2-chloro-3-(trifluoromethyl)benzyl)(2,2-diphenylethyl)amino)propoxy)phenyl)acetic acid; design: concentration or dose not given beside the values
[3] = biological target: T2, Oxysterols receptor LXR-alpha (Homo sapiens, UniProt Q13133); test: Agonist activity at human LXRalpha assessed as association of SRC1 to LXRalpha ligand binding domain by FRET based cell-free ligand sensing assay; summary of the method: as §1
T2 sequence (Q13133 whole entry): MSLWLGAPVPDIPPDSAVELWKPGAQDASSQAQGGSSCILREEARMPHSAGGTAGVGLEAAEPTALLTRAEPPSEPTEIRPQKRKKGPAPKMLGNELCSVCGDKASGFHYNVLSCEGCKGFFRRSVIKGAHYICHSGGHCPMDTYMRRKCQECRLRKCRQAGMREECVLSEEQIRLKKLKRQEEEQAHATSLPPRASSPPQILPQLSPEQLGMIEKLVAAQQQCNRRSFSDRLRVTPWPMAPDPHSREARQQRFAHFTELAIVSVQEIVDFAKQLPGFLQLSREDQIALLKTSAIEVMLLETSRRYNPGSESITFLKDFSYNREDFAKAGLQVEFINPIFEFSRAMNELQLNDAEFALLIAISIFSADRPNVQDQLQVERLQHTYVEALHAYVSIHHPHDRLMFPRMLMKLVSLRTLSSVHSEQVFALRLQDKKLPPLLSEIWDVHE

[4] = biological target: T3, Oxysterols receptor LXR-alpha (Homo sapiens) (UniProt Q13133); test: Agonist activity at human LXRalpha assessed as association of SRC1 to LXRalpha ligand binding domain by FRET based cell-free ligand sensing assay relative 2-(3-(3-((2-chloro-3-(trifluoromethyl)benzyl)(2,2-diphenylethyl)amino)propoxy)phenyl)acetic acid; summary of the method: as §1
T3 sequence (whole entry): T2 sequence (Q13133 whole entry)

RAW264.7 [5] = test: Induction of [3H]cholesterol efflux in mouse RAW264.7 cells loaded with acetylated-LDL after 24 hrs; format: functional, cell-based
Summary of the method: (§2)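 Mouse RAW 264.7 macrophages were grown overnight, then loaded for 24 h with acetylated LDL (final 50 µg/mL) plus 3H-cholesterol (5 µCi/mL). Cells were washed and held 24 h in serum-free, phenol red-free medium with 1% fatty acid-free BSA and compound in DMSO. Efflux then ran 24 h into medium with 0.1% BSA, 5 µg/mL apoA-I and fresh compound. Filtered medium and NaOH cell lysate were counted by scintillation.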

Macrophage [6] = test: Increase in ABCG1 gene expression in human primary macrophages at 30 nM relative to control; format: functional
Macrophage [7] = test: Increase in ABCA1 gene expression in human primary macrophages at 100 nM relative to control; format: functional
RAW264.7 [8] = test: Induction of [3H]cholesterol efflux in mouse RAW264.7 cells loaded with acetylated-LDL after 24 hrs relative to 2-(3-(3-((2-chloro-3-(trifluoromethyl)benzyl)(2,2-diphenylethyl)amino)propoxy)phenyl)acetic acid; format: functional; summary of the method: as §2
Macrophage [9] = test: Increase in SREBP1 gene expression in human primary macrophages at 100 nM relative to control; format: functional
Macrophage [10] = test: Increase in ABCA1 gene expression in human primary macrophages; format: functional, cell-based
Macrophage [11] = test: Increase in ABCG1 gene expression in human primary macrophages at 100 nM relative to control; format: functional
Macrophage [12] = test: Increase in ABCG1 gene expression in human primary macrophages; format: functional, cell-based
Macrophage [13] = test: Increase in ABCA1 gene expression in human primary macrophages at 30 nM relative to control; format: functional
[14] = biological target: T4, Nuclear receptor subfamily 1 group I member 2 (Homo sapiens, UniProt O75469); test: Binding affinity to PXR by scintillation proximity binding assay
T4 sequence (O75469 whole entry): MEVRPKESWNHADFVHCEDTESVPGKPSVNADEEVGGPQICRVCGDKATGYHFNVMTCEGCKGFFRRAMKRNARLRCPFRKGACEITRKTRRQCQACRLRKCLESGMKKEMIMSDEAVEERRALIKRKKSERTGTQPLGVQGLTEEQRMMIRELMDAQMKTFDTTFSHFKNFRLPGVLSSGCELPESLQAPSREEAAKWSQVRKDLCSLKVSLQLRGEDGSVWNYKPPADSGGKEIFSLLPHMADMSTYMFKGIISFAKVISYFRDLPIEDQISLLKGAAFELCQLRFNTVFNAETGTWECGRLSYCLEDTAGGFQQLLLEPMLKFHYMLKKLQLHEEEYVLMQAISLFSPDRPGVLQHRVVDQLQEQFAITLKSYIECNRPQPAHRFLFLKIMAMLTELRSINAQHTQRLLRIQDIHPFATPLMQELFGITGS

[15] = Plasma clearance in Sprague-Dawley rat at 2.6 mg/kg, iv; format: ADME, organism-based; design: dose 2.6 mg/kg, route intravenous
[16] = Half life in Sprague-Dawley rat at 2.6 mg/kg, iv; format: ADME, organism-based; design: dose 2.6 mg/kg, route intravenous; details: in vivo
[17] = Volume of distribution at steady state in Sprague-Dawley rat at 2.6 mg/kg, iv; format: ADME, organism-based; design: dose 2.6 mg/kg, route intravenous; details: in vivo, read-out: Vdss
[18] = Cmax in Sprague-Dawley rat at 2.6 mg/kg, iv; format: ADME, organism-based; design: dose 2.6 mg/kg, route intravenous; details: in vivo
[19] = Half life in Sprague-Dawley rat at 4.5 mg/kg, po; format: ADME, organism-based; design: dose 4.5 mg/kg, route oral; details: in vivo
Summary of the method: (§3)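 Pharmacokinetics were measured after an intravenous dose of 2.6 mg/kg and an oral dose of 4.5 mg/kg. Oral half-life and oral bioavailability (F%) are reported as mean ± deviation.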

[20] = Oral bioavailability in Sprague-Dawley rat at 4.5 mg/kg; format: ADME, organism-based; details: in vivo; summary of the method: as §3

SMILES: CCC(CC)(C(=O)O)c1cccc(OCCCN(Cc2cccc(C(F)(F)F)c2Cl)CC(c2ccccc2)c2ccccc2)c1
- EC50 [1]: 0.174 µM
- Activity [2]: 68%
- EC50 [3]: 0.38 µM
- Activity [4]: 69%

SMILES: CC(C)(C(=O)O)c1cccc(OCCCN(Cc2cccc(C(F)(F)F)c2Cl)CC(c2ccccc2)c2ccccc2)c1
- EC50 (RAW264.7 [5]): 0.007 µM
- fold change (FC) (Macrophage [6]): 7.5
- EC50 [1]: 0.015 µM
- fold change (FC) (Macrophage [7]): 4
- fold change (FC) (RAW264.7 [8]): 2
- fold change (FC) (Macrophage [9]): 5.8
- Activity [2]: 95%
- Activity (Macrophage [10]): Dose-dependent effect
- EC50 [3]: 0.043 µM
- fold change (FC) (Macrophage [11]): 11.2
- Activity [4]: 100%
- Activity (Macrophage [12]): Dose-dependent effect
- fold change (FC) (Macrophage [13]): 3

SMILES: O=C(O)Cc1cccc(OCCCN(Cc2cccc(C(F)(F)F)c2Cl)CC(c2ccccc2)c2ccccc2)c1
- EC50 (RAW264.7 [5]): 0.029 µM
- Ki [14]: 2 µM
- fold change (FC) (Macrophage [6]): 3.2
- fold change (FC) (Macrophage [7]): 3.1
- fold change (FC) (Macrophage [9]): 4.1
- Activity (Macrophage [10]): Dose-dependent effect
- EC50 [3]: 0.2 µM
- fold change (FC) (Macrophage [11]): 5.4
- Activity (Macrophage [12]): Dose-dependent effect
- fold change (FC) (Macrophage [13]): 2

SMILES: O=C(O)C1CCCc2c(OCCCN(Cc3cccc(C(F)(F)F)c3Cl)CC(c3ccccc3)c3ccccc3)cccc21 (racemic)
- EC50 (RAW264.7 [5]): 0.018 µM
- fold change (FC) (Macrophage [6]): 2
- EC50 [1]: 0.026 µM
- fold change (FC) (Macrophage [7]): 2.6
- fold change (FC) (RAW264.7 [8]): 2
- fold change (FC) (Macrophage [9]): 2.6
- Activity [2]: 100%
- Activity (Macrophage [10]): Dose-dependent effect
- EC50 [3]: 0.056 µM
- fold change (FC) (Macrophage [11]): 3.6
- Activity [4]: 100%
- Activity (Macrophage [12]): Dose-dependent effect
- fold change (FC) (Macrophage [13]): 1.4

SMILES: C[C@H](CCN(Cc1cccc(C(F)(F)F)c1Cl)CC(c1ccccc1)c1ccccc1)Oc1cccc(CC(=O)O)c1
- EC50 (RAW264.7 [5]): 0.034 µM
- Ki [14]: > 10 µM
- EC50 [1]: 0.041 µM
- Activity [2]: 76%
- EC50 [3]: 0.2 µM
- Activity [4]: 78%

SMILES: C[C@@H](COc1cccc(CC(=O)O)c1)CN(Cc1cccc(C(F)(F)F)c1Cl)CC(c1ccccc1)c1ccccc1
- EC50 (RAW264.7 [5]): 0.076 µM
- EC50 [1]: 0.086 µM
- Activity [2]: 70%
- EC50 [3]: 0.28 µM
- Activity [4]: 67%

SMILES: CC(C(=O)O)c1cccc(OCCCN(Cc2cccc(C(F)(F)F)c2Cl)CC(c2ccccc2)c2ccccc2)c1 (stereo not given)
- EC50 (RAW264.7 [5]): 0.015 µM
- EC50 [1]: 0.015 µM
- fold change (FC) (RAW264.7 [8]): 2
- Activity [2]: 90%
- EC50 [3]: 0.046 µM
- Activity [4]: 100%

SMILES: C[C@H](CCOc1cccc(CC(=O)O)c1)N(Cc1cccc(C(F)(F)F)c1Cl)CC(c1ccccc1)c1ccccc1 [ABEQUOLIXRON]
- EC50 (RAW264.7 [5]): 0.017 µM
- Ki [14]: > 10 µM
- fold change (FC) (Macrophage [6]): 4.2
- clearance [15]: 23.7 mL/min/kg
- half-life [16]: 1.82 h
- EC50 [1]: 0.025 µM
- Vd [17]: 1.9 L/kg
- fold change (FC) (Macrophage [7]): 6.3
- fold change (FC) (RAW264.7 [8]): 2
- fold change (FC) (Macrophage [9]): 5.5
- Activity [2]: 89%
- Activity (Macrophage [10]): Dose-dependent effect
- Cmax [18]: 2130 ng/mL
- EC50 [3]: 0.074 µM
- fold change (FC) (Macrophage [11]): 8
- Activity [4]: 100%
- half-life [19]: 2.4 h
- bioavailability [20]: 71%
- Activity (Macrophage [12]): Dose-dependent effect
- fold change (FC) (Macrophage [13]): 3.6

SMILES: C[C@@H](CCOc1cccc(CC(=O)O)c1)N(Cc1cccc(C(F)(F)F)c1Cl)CC(c1ccccc1)c1ccccc1
- EC50 (RAW264.7 [5]): 0.054 µM
- EC50 [1]: 0.087 µM
- Activity [2]: 80%
- EC50 [3]: 0.211 µM
- Activity [4]: 91%

SMILES: O=C(O)Cc1ccc2oc(CCN(Cc3cccc(C(F)(F)F)c3Cl)CC(c3ccccc3)c3ccccc3)cc2c1
- EC50 [1]: 0.145 µM
- Activity [2]: 26%
- EC50 [3]: 0.305 µM
- Activity [4]: 20%

SMILES: C[C@@H](CCN(Cc1cccc(C(F)(F)F)c1Cl)CC(c1ccccc1)c1ccccc1)Oc1cccc(CC(=O)O)c1
- EC50 [1]: 0.145 µM
- Activity [2]: 59%
- EC50 [3]: 0.365 µM
- Activity [4]: 39%

SMILES: O=C(O)Cc1ccc2cc(CCN(Cc3cccc(C(F)(F)F)c3Cl)CC(c3ccccc3)c3ccccc3)oc2c1
- EC50 [1]: 0.063 µM
- Activity [2]: 75%
- EC50 [3]: 0.331 µM
- Activity [4]: 53%

SMILES: C[C@H](CCOc1cccc(C(C)(C)C(=O)O)c1)N(Cc1cccc(C(F)(F)F)c1Cl)CC(c1ccccc1)c1ccccc1
- EC50 (RAW264.7 [5]): < 0.003 µM
- EC50 [1]: 0.011 µM
- fold change (FC) (RAW264.7 [8]): 2
- Activity [2]: 100%
- EC50 [3]: 0.009 µM
- Activity [4]: 100%
